Holding throughout (assay type): tissue-based
For assay [1], the species on record is Cavia porcellus. Description: Effect on Prostaglandin receptor-induced contraction in guinea pig ileum assessed as intrinsic activity at 0.4 ug by kymography relative to PGE1. The method, boiled down: (§1)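 Guinea-pig terminal ileum in a 3-mL oxygenated Tyrode bath at 30 °C with cyproheptadine 3 × 10^-9 mol/L. Dosed at 5-min intervals, 30 s contact, isotonic lever on a smoked drum. Final concentrations were 3.6–17.9 × 10^-7 mol/L for the compound and 0.94–18.8 × 10^-9 mol/L for PGE1 standards. Activity bracketed between two PGE1 doses, mean of five observations.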

Assay [2] is filed under the species Rattus norvegicus. Nature of the assay: Effect on Prostaglandin receptor-induced contraction in rat stomach fundus strip assessed as intrinsic activity at 1.6 ug by kymography relative to PGE1. An outline of the steps: (§2)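 Rat fundus strips in Krebs, dosed once tone was constant. Final bath concentrations were 2.70–13.5 × 10^-7 mol/L for the compound and 0.70–14.0 × 10^-9 mol/L for PGE1 standards, from ethanol stocks. Auxotonic kymograph recording, 10-min cycle, 90 s contact. PGE1-like activity was bracketed between two PGE1 standard doses, mean of five observations per concentration.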

Assay [3] is filed under the species Rattus norvegicus. Description: Effect on Prostaglandin receptor-induced contraction in rat stomach fundus strip assessed as intrinsic activity at 0.4 ug by kymography relative to PGE1. The method, boiled down:
as §2

The species entered for assay [4] is Rattus norvegicus. Description: Effect on Prostaglandin receptor-induced contraction in rat stomach fundus strip assessed as intrinsic activity at 2.0 ug by kymography relative to PGE1. An outline of the steps: as §2
The species named for assay [5] is Rattus norvegicus. Description: Effect on Prostaglandin receptor-induced contraction in rat stomach fundus strip assessed as intrinsic activity at 0.8 ug by kymography relative to PGE1. The method, boiled down:
as §2

The species named for assay [6] is Cavia porcellus. Description: Effect on Prostaglandin receptor-induced contraction in guinea pig ileum assessed as intrinsic activity at 2.0 ug by kymography relative to PGE1. An outline of the steps:
as §1

The species named for assay [7] is Cavia porcellus. Nature of the assay: Effect on Prostaglandin receptor-induced contraction in guinea pig ileum assessed as intrinsic activity at 0.8 ug by kymography relative to PGE1. The method, boiled down:
as §1

The species named for assay [8] is Rattus norvegicus. Description: Inhibition of Prostaglandin receptor-induced adenylate cyclase activation in rat liver homogenate assessed as cAMP level at 6.7 to 13.4 x 10^-3 M after 10 mins relative to control.
For assay [9], the species on record is Cavia porcellus. Nature of the assay: Effect on Prostaglandin receptor-induced contraction in guinea pig ileum assessed as intrinsic activity at 1.6 ug by kymography relative to PGE1. An outline of the steps:
as §1

The species named for assay [10] is Rattus norvegicus. Description: Induction of Prostaglandin receptor-induced adenylate cyclase activation in rat liver homogenate assessed as increase in cAMP level at 6.7 to 13.4 x 10^-3 M after 10 mins relative to control. The method, boiled down:
(§3)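 Rat liver homogenate adenylate cyclase, 10 min at 37 °C in Tris-HCl 0.1 mol/L pH 8.0 with ATP 4 × 10^-3, MgSO4 15 × 10^-3, GTP 5 × 10^-4, EGTA 1 × 10^-4 and theophylline 5 × 10^-3 mol/L. Stopped by 2 min boiling, then frozen, thawed and centrifuged. cAMP in the supernatant measured by the Brown method, saline blanks, four replicates.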
In general terms: cAMP levels reflect the balance of adenylyl cyclase and phosphodiesterase activity.

Assay [11] in a line: Competitive inhibition of Prostaglandin receptor in rat stomach fundus strip assessed as inhibition of PGE1-induced contraction by kymography. An outline of the steps: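 Rat stomach fundus strip contractions to PGE1 11.3 × 10^-9 mol/L compared with and without analogue at 2.15–21.5 × 10^-6 mol/L. Stock in ethanol, diluted in Krebs. Kymograph with auxotonic lever, load 1 g baseline and 3 g maximal, 10-min dose cycle, 90 s contact. Approximate IC50 taken from the inhibition concentration-response curve in four preparations.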

Assay [12] is filed under the species Rattus norvegicus. Nature of the assay: Induction of Prostaglandin receptor-induced adenylate cyclase activation in rat liver homogenate assessed as increase in cAMP level at equimolar dose of 2.8 x 10^-5 mol/L PGE1 after 10 mins relative to control. The method, boiled down:
as §3

Active and inactive are the calls of the source. No cut-off for these calls is given here.

The term inhibition denotes the drop in the measured response relative to a control, in per cent. By IC50 is commonly meant the concentration at which inhibition is half-maximal. As to `CCCCCC(O)/C=C/c1[nH]c2ccccc2c1CCCCCCC(=O)O` (configuration not stated), the Intrinsic activity in the assay filed under Cavia porcellus [1] came to 0.004; in the assay listed under Rattus norvegicus [2], 0.00056; in the assay listed under Rattus norvegicus [3], 0.00075; in the assay listed under Rattus norvegicus [4], 0.00055; in the assay filed under Rattus norvegicus [5] it was 0.00075; in the assay listed under Cavia porcellus [6], 0.0057. For the same compound, the Intrinsic activity in the assay filed under Cavia porcellus [7] is 0.0029; in the assay filed under Cavia porcellus [9], 0.0014. Moreover, the inhibition in the assay listed under Rattus norvegicus [8] amounted to 40%. Moreover, the outcome in the assay listed under Rattus norvegicus [10] was Active. In addition, the IC50 in assay [11] amounted to 11.8 µM. In addition, the outcome in the assay filed under Rattus norvegicus [12] was inactive.
